Measurements taken from ChEMBL document CHEMBL1122233, “Antihypertensive 9-substituted 1-oxa-4,9-diazaspiro[5.5]undecan-3-ones” (J Med Chem, 1983).

Tests used:
Assay type in all cases: functional, Artery
Settings in all cases: route oral
Rattus norvegicus [1] = assay: Percentage fall in systolic blood pressure after 3 hr at 0.31 mg/kg given perorally
Outline: (§1)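 Male Okamoto-Aoki spontaneously hypertensive rats, trained, in groups of four matched for mean systolic pressure; five treated groups and one vehicle control run concurrently. Oral dosing in water (solution or suspension, 0.1 mL/10 g) on two consecutive mornings. On day 2, rats were restrained at 30.0 ± 1.0 °C and tail-cuff systolic pressure recorded at 1–4 h; percent fall versus control, 1-tail t test, p ≤ 0.05.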

Rattus norvegicus [2] = assay: Percentage fall in systolic blood pressure after 1 hr at 0.31 mg/kg given perorally; outline: as §1
Rattus norvegicus [3] = assay: Percentage fall in systolic blood pressure after 1 hr at 1.25 mg/kg given perorally; outline: as §1
Rattus norvegicus [4] = assay: Percentage fall in systolic blood pressure after 2 hr at 0.31 mg/kg given perorally; outline: as §1
Rattus norvegicus [5] = assay: Percentage fall in systolic blood pressure after 2 hr at 1.25 mg/kg given perorally; outline: as §1
Rattus norvegicus [6] = assay: Percentage fall in systolic blood pressure after 4 hr at 0.31 mg/kg given perorally; outline: as §1
Rattus norvegicus [7] = assay: Percentage fall in systolic blood pressure after 4 hr at 1.25 mg/kg given perorally; outline: as §1
Rattus norvegicus [8] = assay: Percentage fall in systolic blood pressure after 3 hr at 1.25 mg/kg given perorally; outline: as §1

SMILES: COc1cc2nc(N3CCN(C(=O)c4ccco4)CC3)nc(N)c2cc1OC [PRAZOSIN]
- Decrease in SBP (Rattus norvegicus [1]): 21%
- Decrease in SBP (Rattus norvegicus [2]): 19%
- Decrease in SBP (Rattus norvegicus [3]): 26%
- Decrease in SBP (Rattus norvegicus [4]): 31%
- Decrease in SBP (Rattus norvegicus [5]): 46%
- Decrease in SBP (Rattus norvegicus [6]): 26%
- Decrease in SBP (Rattus norvegicus [7]): 31%
- Decrease in SBP (Rattus norvegicus [8]): 36%
